Active and inactive are the calls of the source. The rule behind the calls is not given here.
Key:
[1] = target: T1, GNAQ/GNA11 (Homo sapiens) (UniProt P50148+P29992); assay: Inhibition of Galphaq/11 (unknown origin) expressed in CHO cells coexpressing M1 receptor assessed as reduction in carbachol-induced IP1 accumulation at 10 uM preincubated for 1 hr followed by carbachol stimulation and measured after 1 hr by HTRF assay relative to control; format: cell-based; details: time 2.0 hrs
CHO [2] = assay: Induction of morphological changes in chinese hamster CHO cells overexpressing M1 receptor upto 20 uM by light microscopic analysis; format: cell-based, Cricetulus griseus
Summary of the method: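 CHO-M₁ cells were treated with compound at 10 or 20 μM for 2 h, and changes in cell morphology were examined by microscopy.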

CHO [3] = assay: Cytotoxicity against chinese hamster CHO cells overexpressing M1 receptor assessed as cell viability upto 20 uM for 24 hrs by CCK8 assay; format: cell-based, Cricetulus griseus
Summary of the method: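 CHO cells stably expressing the M₁ receptor were treated with a range of compound concentrations for 2 h or 24 h. Viability measured by CCK-8 and given as percentage. Mean ± SD of three independent experiments.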

921 [4] = assay: Antiproliferative activity against human 92.1 cells assessed as inhibition of cell growth at 5 to 15 uM by CCK8 assay; format: functional, cell-based; details: dose 5-15 µM, time 24-96 hrs, TDE = time-dependent effect
921 [5] = assay: Antiproliferative activity against GNAQ knock down human 92.1 cells assessed as inhibition of cell growth at 10 to 15 uM after 72 hrs by CKK8 assay; format: functional; details: dose 10-15 µM
[6] = Induction of apoptosis in human 921 cells assessed as early apoptotic cells at 5 uM after 48 hrs by Annexin-V-FITC/propidium iodide staining based flow cytometry (reference value: 3.39%); format: functional
[7] = Induction of apoptosis in human 921 cells assessed as late apoptotic cells at 5 uM after 48 hrs by Annexin-V-FITC/propidium iodide staining based flow cytometry (reference value: 2.52%); format: functional
[8] = Induction of apoptosis in human MP41 cells assessed as viable cells at 15 uM after 48 hrs by Annexin-V-FITC/propidium iodide staining based flow cytometry (reference value: 93.6%); format: functional; details: read-out: Activity
MP41 [9] = assay: Inhibition of colony formation in human MP41 cells at 5 to 15 uM after 9 days by crystal violet staining based light microscopic analysis; format: functional, cell-based; details: dose 5-15 µM, time 9.0 day
Summary of the method: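 Cells seeded 4 × 10³/well, incubated overnight at 37 °C, 5% CO₂, then exposed to compound for 9 days until colonies visible, medium and inhibitor replaced every 3 days. Fixed in 4% paraformaldehyde 15 min, crystal violet-stained 30 min, colonies counted. Repeated twice.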

921 [10] = assay: Inhibition of cell migration in human 921 cells at 15 uM incubated for 48 hrs by transwell migration assay; format: functional, cell-based
Summary of the method: (§1)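 92.1 or MP41 cells (1 × 10⁴/well) seeded in serum-free medium in the upper transwell chamber, with 20% FBS medium below. Left overnight, then treated 48 h. Non-migrated cells swabbed off; cells on the lower side stained with crystal violet 30 min and counted by light microscopy (×40 for migration, ×100 for invasion). Mean ± SD, n = 3.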

MP41 [11] = assay: Inhibition of cell invasion in human MP41 cells at 5 to 15 uM incubated for 48 hrs by transwell assay; format: functional, cell-based; details: dose 5-15 µM; summary of the method: as §1
[12] = Antitumor activity against human MP41 cells xenografted in nude BALB/c mouse assessed as tumor growth inhibition at 30 mg/kg, ip administered for once daily for 21 days and measured every 3 days; format: functional; details: 504 h, time 21 day, read-out: TGI
Summary of the method: (§2)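 MP41 tumours were passaged subcutaneously mouse-to-mouse in nude BALB/c mice (6−8 weeks, 20−25 g). Tertiary recipients randomized, n = 8/group, given 10 or 30 (mg/kg)/d ip or vehicle for 21 days. Tumour size (V = A × B² × π/6, caliper) and body weight taken every 3 days; tumours excised and weighed on day 22. TGI computed versus the vehicle group.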

[13] = Antitumor activity against human MP41 cells xenografted in nude BALB/c mouse assessed as tumor growth inhibition at 10 mg/kg, ip administered for once daily for 21 days and measured every 3 days; format: functional; details: 504 h, time 21 day, read-out: TGI; summary of the method: as §2
[14] = Toxicity in nude BALB/c mouse xenografted with human MP41 cells assessed as morphological changes in liver tissue at 10 to 30 mg/kg, ip administered once daily for 21 days and measured every 3 days by HE staining based assay; format: organism-based; details: in vivo, 504 h, dose 10-30 mg/kg, time 21 day
Summary of the method: (§3)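 Nude BALB/c mice bearing serially passaged MP41 tumour slices (tertiary recipients, n = 8/group, randomized) dosed ip daily for 21 days at 10 or 30 mg/kg/d or vehicle. Body weight monitored every 3 days. Tissues collected at sacrifice, fixed in 4% paraformaldehyde 24 h, paraffin-embedded, H&E stained, viewed at ×100.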

[15] = Toxicity in nude BALB/c mouse xenografted with human MP41 cells assessed as morphological changes in spleen tissue at 10 to 30 mg/kg, ip administered once daily for 21 days and measured every 3 days by HE staining based assay; format: organism-based; details: in vivo, 504 h, dose 10-30 mg/kg, time 21 day; summary of the method: as §3
[16] = Toxicity in nude BALB/c mouse xenografted with human MP41 cells assessed as morphological changes in kidney tissue at 10 to 30 mg/kg, ip administered once daily for 21 days and measured every 3 days by HE staining based assay; format: organism-based; details: in vivo, 504 h, dose 10-30 mg/kg, time 21 day; summary of the method: as §3
[17] = target: T1, GNAQ/GNA11 (Homo sapiens); assay: Inhibition of Galphaq/11 in human 921 cells assessed as reduction in ERK phosphorylation at 15 to 30 uM after 48 hrs by Western blot analysis; format: cell-based; details: b, dose 15-30 µM
Summary of the method: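 92.1 and MP41 cells plated overnight, then exposed to compound 48 h. Lysed in ice-cold buffer and protein quantified by BCA. Resolved on 8−12% SDS−PAGE and transferred to PVDF. Probed for p-YAP Ser127, total YAP, p-ERK1/2 Thr202/Tyr204 and total ERK1/2, with GAPDH as loading control. ECL detection, triplicate.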

[18] = Cmax in ICR mouse at 30 mg/kg, po measured upto 24 hrs by LC-MS/MS analysis; format: ADME, organism-based; parameters: route oral, dose 30 mg/kg, time <=24; details: in vivo
Summary of the method: (§4)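 Single dose in male ICR mice, 10 mg/kg iv or 30 mg/kg po, dissolved in 5% DMSO/95% saline. Blood drawn by catheter at 0, 5, 15, 30 min and 1, 2, 4, 6, 8, 24 h. Plasma spun 6800g 6 min at 2−8 °C, stored −80 °C, quantified by LC−MS/MS. Noncompartmental parameters, mean ± SD, n = 6.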

[19] = MRT(0 to t) in ICR mouse at 10 mg/kg, iv measured upto 24 hrs by LC-MS/MS analysis; format: ADME, organism-based; details: in vivo
Summary of the method: (§5)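 Single-dose PK in male ICR mice (n = 6): 10 mg/kg iv or 30 mg/kg po, vehicle 5% DMSO/95% saline. Blood (30 μL) by catheter at 0, 5, 15, 30 min and 1, 2, 4, 6, 8, 24 h; plasma by centrifugation, stored −80 °C, measured by LC–MS/MS. Parameters from noncompartmental analysis, mean SD.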

[20] = Volume of distribution at steady state in ICR mouse at 10 mg/kg, iv measured upto 24 hrs by LC-MS/MS analysis; format: ADME, organism-based; details: in vivo, read-out: Vdss; summary of the method: as §5
[21] = Clearance in ICR mouse at 10 mg/kg, iv measured upto 24 hrs by LC-MS/MS analysis; format: ADME, organism-based; details: in vivo; summary of the method: as §4
[22] = Oral bioavailability in ICR mouse at 30 mg/kg measured upto 24 hrs by LC-MS/MS analysis; format: ADME, organism-based; details: in vivo; summary of the method: as §5

- inhibition [1]: 36.5%
- inhibition [17]: Active
- Cmax [18]: 2890 ng/mL
- MRT last at 24 h [19]: 55.8 min
- Vd [20]: 4.53 L/kg
- clearance [21]: 77.9 mL/min/kg
- bioavailability [22]: 92.6%
SMILES: CC[C@@H](C)[C@H](N)C(=O)N1CCn2cc(-c3ccccc3)nc2[C@@H]1CC1CCCCC1
- Activity (CHO [2]): Non-Toxic
- Activity (CHO [3]): Non-Toxic
- Activity 921 [4]: Tde
- Activity 921 [5]: inactive
- Activity [6]: 6.08%
- Activity [7]: 3.4%
- viability at 15 µM [8]: 90.2%
- inhibition (MP41 [9]): Active
- inhibition 921 [10]: Active
- inhibition (MP41 [11]): Active
- inhibition in vivo at 30 mg/kg [12]: 99%
- inhibition in vivo at 10 mg/kg [13]: 65.4%
- Activity [14]: Non-Toxic
- Activity [15]: Non-Toxic
- Activity [16]: Non-Toxic
